Measured values taken from paper PMC6682138 (ACS Omega, 2019).

System: A549 cells
Experiment: MTT cytotoxicity assay, A549
Assay type: cell-based, human
Conditions: read-out: IC50 A549, 24 h incubation
How it was run: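 MTT assay. Cells seeded at 2 × 10^4 per well. A549 and HeLa S3 were maintained in DMEM with 10% FBS, 2 mM L-glutamine and antibiotics at 37 °C, 5% CO2. Test compound in DMSO (0.5%) applied at 100–3.125 μM for 24 h. After a PBS wash, cells received fresh DMEM with MTT (5 mg/mL) for 3–4 h in the dark. DMSO was added and absorbance read at 570 nm. Inhibition % = (A−B)/A × 100 versus untreated control, and IC50 taken from viability–concentration curves.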

## N.N.[Cl][Pt][Cl] [cisplatin, reference compound]
  IC50: 18 ± 3.1 µM
